The full list was thinned out, with hits kept by preference.
Hep lipid drop – modulators of hepatic lipid droplet formation | AML12 mouse hepatocytes, oleate lipid droplets, BODIPY imaging | inhibition, % at 6.5 µM | actives 0.4% (n = 240,000);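 active means lipid droplet intensity inhibited by at least 50%, with more than 500 cells counted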
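Test system: AML12 hepatocytes (mouse); reagent: oleate loading, 100 µM; dosing: one dose, 6.5 µM compound; incubation: overnight exposure; signal: fluorescence imaging, 20x objective, two fields per well; read-out basis: % inhibition of corrected integrated BODIPY droplet signal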
MPTP block – blocks calcium-induced mitochondrial swelling | isolated mouse mitochondria, Ca2+ swelling absorbance, 30 min | inhibition, % at 10 µM | actives 1.4% (n = 360,000);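 active means inhibition of 50% or more, scaled per plate between neutral and stimulator controls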;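 further: 0% = DMSO wells given calcium and 100% = 1 mM EGTA wells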
T cruzi inh – blocks replication of Trypanosoma cruzi; T. cruzi beta-gal in NIH3T3, luminescence, 90 h; inhibition, % (test concentration not listed); actives 1.4% (n = 300,000);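 active means mean inhibition across valid replicates above about 55%, limit read from the data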;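 further: signal also drops with host cell toxicity which is not excluded here; 0% = plate median of DMSO wells and 100% = zero luminescence signal; higher percent means less beta-gal luminescence so fewer parasites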
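Test system: β-gal T. cruzi (Tulahuen C4) inside NIH/3T3 cells / Quantity: 5,000 cells/well / Measured by: luminescence from GalScreen with 0.05% NP40, read after 60 min / Medium: DMEM plus 2% FBS / Measure: parasite load inhibition, % / Reagent: Tulahuen C4 trypomastigotes, 5000/well / Schedule: co-culture of at least 90 h after 3 h attachment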
Redox H2O2 prof – compounds producing H2O2 with reducing agent – biochemical, NIH compound library profiling, artefact control for MLSCN library redox annotation, primary screen; activation, % at 10 µM; DTT-dependent redox cycling H2O2, phenol red/HRP absorbance; 100% = 100 µM peroxide control, 0% = buffer; actives 0.03% (n = 200,000);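 active means activation of at least 50% relative to the plate's high and low controls in the primary single-dose screen; inactive means activation below 50%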;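 further: compound incubated with DTT at 0.8 mM final as the reducing agent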
L major viab – reduces viability of Leishmania major promastigotes | resazurin fluorescence viability | inhibition, % at 10 µM | actives 9% (n = 200,000) | AID 1063; in the data active means inhibition above about 50%;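 further: promastigotes grown with compound for 44 hours at 28 °C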
* marks the source's active call; other numbers are inactive results; / = not tested or not shown.

SMILES	Hep lipid drop	MPTP block	T cruzi inh	Redox H2O2 prof	L major viab
Cc1cc(C)nc(NCc2ccc(Cl)cc2)n1	-2	-1	-2	/	/
CC(C)COc1ccc(C(=O)Nc2scc(-c3ccc(Cl)cc3Cl)c2C(N)=O)cc1	/	2	55*	0	-6
N#C/C(=C\c1ccncc1)c1nc2ccccc2[nH]1	-3	0	20	-1	59*
CCOc1ccc(Oc2c(/C=N/NC(N)=O)c(C)nn2-c2ccccc2)cc1	15	3	-11	0	98*
CCOc1ccc(NC(=S)N2CCN(S(C)(=O)=O)CC2)cc1	-4	0	0	/	/
CCN(C(=O)Cc1c(C(=O)O)[nH]c2ccccc12)c1ccc(OC)cc1	4	0	-15	0	-4
CCOc1ccc(C(=O)NC(=S)Nc2ccccc2N2CCC(C)CC2)cc1[N+](=O)[O-]	/	2	55*	-3	3
CC(C)(C)CC(=O)NC(=S)NCCc1ccccc1	/	0	31	2	90*
CC(=O)Nc1nc(C)c(-c2csc(Nc3cccc([N+](=O)[O-])c3)n2)s1	10	2	55*	0	97*
CCOC(=O)c1sc(NC(=O)CCN2CCC(C)CC2)c(C(=O)OCC)c1C	-9	0	-5	-3	5
Cc1cc2nc(N=C(N)N)nc(C)c2cc1C	15	4	/	0	100*
CC1CC(C)(C)NC(=S)N1CCCC(=O)N1CCN(c2ccccc2F)CC1 (stereo unspecified)	-6	0	0	1	61*
Cc1ccc(O)c(C(=O)CC(=O)c2cccc(F)c2)c1	14	3	-8	-1	60*
CC(C)(C)NC(=O)CSc1nnc(C2CC2)n1-c1ccccc1	-6	0	-1	-1	-9
CCOc1ccc(NC(=O)CC2C(=O)N(c3ccccc3)C(=O)N2CCc2cccs2)cc1 (stereo unspecified)	-17	1	-13	-1	66*
COc1cccc(NC(=O)C2CCN(S(=O)(=O)c3ccccc3)CC2)c1	6	-1	6	/	/
CC(=O)Nc1ccc(OC(=O)C(CCS(C)(=O)=O)N2C(=O)c3ccccc3C2=O)cc1 (stereo unspecified)	3	-2	2	1	91*
O=c1onc(-c2ccc(Cl)cc2Cl)n1-c1cccnc1	-2	2	3	/	/
Cc1cccn2c(=O)c3cc(C(N)=S)c(=N)n(CCCOC(C)C)c3nc12	/	9	51	3	87*
CC(C)CC(NC(=O)c1ccc(Cl)cc1)C(=O)OCC(=O)c1ccc2c(c1)NC(=O)CO2 (stereo unspecified)	17	0	-10	1	64*
Cn1c(-c2ccccc2)c(C(=O)CCl)c2ccccc21	-9	-1	71*	-2	98*
CN(C)C(=O)COc1ncnc2scc(-c3ccc(F)cc3)c12	-9	-2	-17	-1	-4
CN1CCCCC1(C)C(=O)NCc1ccc(C(C)(C)C)cc1 (stereo unspecified)	/	1	/	/	/
c1ccc(-c2nc(N3CCOCC3)c3ccccc3n2)nc1	0	-2	-31	-1	99*
Cc1cccc(OCC(=O)N/N=C/CC(C)c2ccccc2)c1C (stereo unspecified)	-1	-2	-8	0	-8
SMILES	Hep lipid drop	MPTP block	T cruzi inh	Redox H2O2 prof	L major viab
CC(C)N1C(=O)C(Cc2nc3ccccc3c(=O)n2-c2ccccc2)c2ccccc21 (stereo unspecified)	/	0	47	-4	21
CCc1cccc(CC)c1-n1c(SCn2nnc3ccccc3c2=O)nnc1-c1cccnc1	-83	-2	21	0	67*
CC(=O)c1ccc(NC(=S)N(CCCN(C)C)Cc2ccccc2)cc1	0	1	-5	/	/
NC(=S)N/N=C/c1ccccc1OCc1cccc(Cl)c1	/	1	62*	-2	38
Cc1nn(-c2ccccc2)c(N)c1Sc1ccccc1[N+](=O)[O-]	12	1	-2	0	0
COc1cc(OC)c2cc(C(=O)N[C@@H](Cc3ccccc3)C(=O)O)n(C)c2c1	6	-1	-8	/	/
CCC(C)C(=O)Nc1nc(C)c(-c2csc(Nc3ccc(Cl)cc3)n2)s1 (stereo unspecified)	/	-1	58*	11	34
CCN1CCN(CCCOc2ccc(Cl)cc2Br)CC1	2	0	57*	-2	96*
COc1ccc(Cn2cc(CN3CC(N4CC=CC4)CS3(=O)=O)nn2)cc1 (stereo unspecified)	/	0	/	/	/
C/C(N)=C(/C#N)C(=O)COC(=O)Cc1coc2cc(C)ccc12	4	-2	-7	7	-6
Cc1cc(Nc2cc(Cl)cc(Cl)c2)nc(N)n1	-44	5	14	/	/
CCOC(=O)c1c(NC(=O)COC(=O)CCOc2cc(C)ccc2C)sc(C(=O)N(C)C)c1C	/	1	/	/	/
O=C(CNC(c1ccccc1)c1ccccc1)Nc1ccccc1Br	8	-2	12	/	/
Cc1ccc(S(=O)(=O)N[C@H](C(=O)N2CCC(C(=O)N[C@@H](CCC(N)=O)C(=O)O)CC2)C(C)C)cc1	2	-2	3	/	/
COc1ccc(/C=N/Nc2cc(N(C)C)nc(N(C)C)n2)cc1	-8	2	49	0	98*
CC(=O)NC(Nc1c(C)n(C)n(-c2ccccc2)c1=O)C(Cl)(Cl)Cl (stereo unspecified)	10	0	-3	-1	0
Cc1ccc(NC(=S)NCCc2ccccc2)c(C)c1	16	1	19	/	80*
CCOc1ccc2nc(NC(=O)C(NS(=O)(=O)c3cccc4nsnc34)C(C)C)sc2c1 (stereo unspecified)	/	0	27	-1	52*
CCOc1cc(C=O)ccc1OCCCN1C(=O)NC(C)(C)C1=O	/	0	-16	1	3
Cc1cc(C)c2cc(CN(Cc3cccnc3)C(=O)c3ccc(F)cc3)c(Cl)nc2c1	/	0	59*	-4	98*
CSCCNC(=O)Nc1c(-c2c(Cl)cccc2Cl)noc1C	-3	0	4	/	/
CCOC(=O)c1oc2ccc(CNC3CCCCC3)c(Cl)c2c1C	-20	4	74*	1	96*
Cc1ccc(NS(=O)(=O)c2ccc3c(c2)NC(=O)CCS3)c(C)c1	8	-1	1	/	/
CCOC(=O)c1cnc2ccc(C(=O)OC)cc2c1Nc1ccc2c(c1)OCCO2	/	-1	0	0	0
C/C(=N\NC(=O)C1CCCN(S(=O)(=O)c2ccccc2)C1)c1ccncc1 (stereo unspecified)	7	-2	-1	-2	0

Screens deposited in PubChem BioAssay by several laboratories.
